Columns and labels:
Assay type in all cases: functional, Muscle tissue
Rattus norvegicus [1] = species: Rattus norvegicus; assay: Superoxide dismutase activity measured as inhibition of Cytochrome C reduction by 50% in isolated rat heart muscle subjected to global ischemia
Method in brief: (§1)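 Isolated rat hearts: 10 min initial perfusion, then 15 min recirculating Krebs with drug (diluted from 10⁻² M DMSO stock; final DMSO 0.01% v/v, matched in controls), 30 min global ischemia, then 30 min reperfusion with the same regime. Hearts were homogenized and frozen in liquid nitrogen. Enzymes were assayed in the centrifuged supernatant, normalized […]; mean ± S.D.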

Rattus norvegicus [2] = species: Rattus norvegicus; assay: Effect of compound on catalase measured as disappearance of H2O2 in isolated rat heart muscle subjected to global ischemia; method in brief: as §1
Rattus norvegicus [3] = species: Rattus norvegicus; assay: Effect of compound on Glutathione peroxidase measured as disappearance of NADPH in isolated rat heart muscle subjected to global ischemia; method in brief: as §1

Row | Compound | Activity (Rattus norvegicus [1]) | Activity (Rattus norvegicus [2]) | Activity (Rattus norvegicus [3])
1 | Oc1ncnc2[nH]ncc12 [ALLOPURINOL] | 9800 U (mg of protein)-1 | 21 U (mg of protein)-1 | 1912 U (mg of protein)-1
2 | CC(C)(C)c1cc(/C=C/C(=O)c2ccc(O)cc2O)cc(C(C)(C)C)c1O | 8740 U (mg of protein)-1 | 20 U (mg of protein)-1 | 1879 U (mg of protein)-1
3 | CC(C)(C)c1cc(/C=C2\C(=O)c3ccc(O)cc3OC2c2cc(C(C)(C)C)c(O)c(C(C)(C)C)c2)cc(C(C)(C)C)c1O (stereo not drawn) | 8935 U (mg of protein)-1 | 21 U (mg of protein)-1 | 1906 U (mg of protein)-1
4 | CC(C)(C)c1cc(-c2cc(=O)c3ccc(O)cc3o2)cc(C(C)(C)C)c1O | 8433 U (mg of protein)-1 | 21 U (mg of protein)-1 | 1982 U (mg of protein)-1
5 | C[C@@H]1O[C@@H](OC[C@H]2O[C@@H](Oc3c(-c4ccc(O)c(O)c4)oc4cc(O)cc(O)c4c3=O)[C@H](O)[C@@H](O)[C@@H]2O)[C@H](O)[C@H](O)[C@H]1O [RUTIN] | 9077 U (mg of protein)-1 | 21 U (mg of protein)-1 | 1829 U (mg of protein)-1
6 | Cc1cc(C(C)(C)C)c(O)c(C(C)(C)C)c1 [BUTYLATED HYDROXYTOLUENE] | 9636 U (mg of protein)-1 | 20 U (mg of protein)-1 | 1803 U (mg of protein)-1

Source: ChEMBL document CHEMBL1134044, “Beneficial effects of different flavonoids, on functional recovery after ischemia and reperfusion in isolated rat heart” (2001)
